Experimental data: ChEMBL document CHEMBL3784941, “Rational Design, Synthesis, and Preliminary Structure-Activity Relationships of α-Substituted-2-Phenylcyclopropane Carboxylic Acids as Inhibitors of Salmonella typhimurium O-Acetylserine Sulfhydrylase” (J Med Chem, 2016)
The source made the active and inactive calls. No cut-off for these calls is given here.

How the values were obtained:
[1] = Binding affinity to recombinant Salmonella typhimurium His6-tagged OASS-A expressed in Escherichia coli by fluorimetric titration method; set-up: species or system Salmonella enterica subsp. enterica serovar Typhimurium
Summary of the method: (§1)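 OASS coenzyme fluorescence titrated with ligand. Conditions were 0.5−1.0 μM enzyme in 100 mM Hepes, pH 7.0, at 20 °C. Excitation was at 412 nm and the emission spectra were recorded. Intensity at 500 nm, minus the ligand-free signal, was fitted to a single-site binding isotherm to give Kdiss.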

[2] = Binding affinity to recombinant Salmonella typhimurium His10-tagged OASS-B expressed in Escherichia coli by fluorimetric titration method; set-up: species or system Salmonella enterica subsp. enterica serovar Typhimurium; summary of the method: as §1
[3] = Inhibition of recombinant Salmonella typhimurium His6-tagged OASS-A expressed in Escherichia coli using OAS as substrate by discontinuous assay; set-up: species or system Salmonella enterica subsp. enterica serovar Typhimurium
[4] = Inhibition of recombinant Salmonella typhimurium His10-tagged OASS-B expressed in Escherichia coli using OAS as substrate by discontinuous assay; set-up: species or system Salmonella enterica subsp. enterica serovar Typhimurium
[5] = system: Salmonella enterica subsp. enterica serovar Typhimurium; assay: Binding affinity to recombinant Salmonella typhimurium His6-tagged OASS-A expressed in Escherichia coli at <20 uM by fluorimetric titration method; summary of the method: as §1
[6] = Solubility in 100 mM HEPES buffer at pH 7 containing 1% DMSO at >20 uM at 20 degC; format: physicochemical

Compound: CC[C@@]1(C(=O)O)C[C@H]1c1ccccc1
- Kd [1]: 12.1 µM
- Kd [2]: 860 µM

Compound: O=C(O)[C@H]1C[C@@H]1c1ccccc1 (relative stereo)
- Kd [1]: 9.2 µM
- Kd [2]: 148 µM

Compound: Cc1ccc(C[C@]2(C(=O)O)C[C@@H]2c2ccccc2)cc1 (racemic)
- Kd [1]: 0.077 µM
- Kd [2]: 1.2 µM

Compound: O=C(O)[C@@]1(Cc2ccccc2)C[C@@H]1c1ccccc1
- Kd [1]: 50 µM
- Kd [2]: 197 µM

Compound: Cc1ccc(C[C@@]2(C(=O)O)C[C@H]2c2ccccc2)cc1
- Kd [1]: 0.028 µM
- Kd [2]: 0.49 µM

Compound: O=C(O)[C@@]1(Cc2ccc(Cl)cc2)C[C@@H]1c1ccccc1 (racemic)
- Kd [1]: 0.156 µM
- Kd [2]: 0.76 µM

Compound: H-MNLNI-OH
- Kd [1]: 120 µM
- Kd [2]: 3000 µM

Compound: O=C(O)[C@]1(Cc2ccccc2)C[C@H]1c1ccccc1
- Kd [1]: 0.067 µM
- Kd [2]: 1.66 µM

Compound: CC[C@]1(C(=O)O)C[C@@H]1c1ccccc1
- Kd [1]: 1200 µM
- Kd [2]: > 2000 µM

Compound: CC[C@]1(C(=O)O)C[C@@H]1c1ccccc1 (racemic)
- Kd [1]: 15 µM
- Kd [2]: 720 µM

Compound: O=C(O)[C@@]1(Cc2ccc(Cl)cc2)C[C@@H]1c1ccccc1
- IC50 [3]: 14 µM
- IC50 [4]: 48 µM
- Kd [1]: 84 µM
- Kd [2]: 152 µM

Compound: O=C(O)[C@]1(Cc2ccc(Cl)cc2)C[C@H]1c1ccccc1
- IC50 [3]: 0.099 µM
- IC50 [4]: 0.5 µM
- Kd [1]: 0.054 µM
- Kd [2]: 0.42 µM

Compound: O=C(O)[C@@]1(Cc2ccccc2)C[C@@H]1c1ccccc1 (racemic)
- Kd [1]: 0.2 µM
- Kd [2]: 4.1 µM

Compound: Cc1ccc(C[C@]2(C(=O)O)C[C@@H]2c2ccccc2)cc1
- Kd [1]: 81 µM
- Kd [2]: 121 µM

Compound: O=C(O)[C@@]1(CCc2ccccc2)C[C@@H]1c1ccccc1 (relative stereo)
- Kd [1]: 14 µM
- Kd [2]: 27 µM

Compound: CCOC(=O)[C@@]1(Cc2ccccc2)C[C@@H]1c1ccccc1 (relative stereo)
- Activity [5]: inactive
- solubility [6]: Insoluble
